In ChEMBL document CHEMBL1124104, “(Acyloxy)benzophenones and (acyloxy)-4-pyrones. A new class of inhibitors of human neutrophil elastase” (J Med Chem, 1988):

Columns and labels:
[1] = target: T1, Neutrophil elastase (Homo sapiens) (UniProt P08246); assay: Inhibitory activity against human leukocyte elastase at 10e-4 M
T1 sequence (whole entry): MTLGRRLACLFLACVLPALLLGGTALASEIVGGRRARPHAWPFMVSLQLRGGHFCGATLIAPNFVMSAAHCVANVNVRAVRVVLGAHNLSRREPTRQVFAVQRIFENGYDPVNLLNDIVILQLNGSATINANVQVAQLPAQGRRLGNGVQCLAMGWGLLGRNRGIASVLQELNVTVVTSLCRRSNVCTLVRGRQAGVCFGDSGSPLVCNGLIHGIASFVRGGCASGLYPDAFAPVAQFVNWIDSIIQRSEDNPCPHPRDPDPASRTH
Method in brief: (§1)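 HLE activity followed as rise in absorbance at 410 nm from nitroanilide release; substrate (methoxysuccinyl)Ala-Ala-Pro-Val nitroanilide at 10⁻⁴ M. Run in 0.2 M Tris, pH 8.0, 30 °C. Inhibitors and substrate dissolved in DMSO, which made up 10% of the final medium. Enzyme titrated to give 0.12 OD unit/min per 10 mm path.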

[2] = target: T2, Neutrophil elastase (Homo sapiens, UniProt P08246); assay: Inhibitory activity against human leukocyte elastase; No inhibition at 1x10E-2 M; method in brief: as §1
T2 sequence (P08246 whole entry): T1 sequence (whole entry)

[3] = target: T2, Neutrophil elastase; assay: Inhibitory activity against human leukocyte elastase at 10e-6 M
[4] = target: T1, Neutrophil elastase (Homo sapiens); assay: Inhibitory activity against [14C]elastin hydrolysis at 3 uM concentration and 1h.
Method in brief: (§2)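 Elastase digestion of [¹⁴C]elastin, quantitated by radiolabel release (method of Bielefeld et al.). Substrate, inhibitor and elastase were all present for the whole run, and % inhibition was read at 1, 2 and 3 h.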

[5] = target: T1, Neutrophil elastase (Homo sapiens); assay: Inhibitory activity against [14C]-Elastin hydrolysis at 2 uM concentration and 2 hr.; method in brief: as §2
[6] = target: T1, Neutrophil elastase (Homo sapiens); assay: Inhibitory activity against [14C]elastin hydrolysis at 2 uM concentration and 1h.; method in brief: as §2
[7] = target: T1, Neutrophil elastase (Homo sapiens); assay: Inhibitory activity against [14C]-Elastin hydrolysis at 3 uM concentration and 3h.; method in brief: as §2
[8] = target: T1, Neutrophil elastase (Homo sapiens); assay: Inhibitory activity against [14C]elastin hydrolysis at 1 uM concentration and 2 hr.; method in brief: as §2
[9] = target: T1, Neutrophil elastase (Homo sapiens); assay: Inhibitory activity against [14C]elastin hydrolysis at 3 uM concentration and 2 hr.; method in brief: as §2
[10] = target: T1, Neutrophil elastase (Homo sapiens); assay: Inhibitory activity against [14C]elastin hydrolysis at 1 uM concentration and 1h.; method in brief: as §2
[11] = target: T1, Neutrophil elastase (Homo sapiens); assay: Inhibitory activity against [14C]-Elastin hydrolysis at 2 uM concentration and 3h.; method in brief: as §2
[12] = target: T2, Neutrophil elastase; assay: Inhibitory activity against human leukocyte elastase at 10e-7 M
[13] = target: T2, Neutrophil elastase; assay: Inhibitory activity against human leukocyte elastase at 10e-5 M; method in brief: as §1
[14] = target: T1, Neutrophil elastase (Homo sapiens); assay: Inhibitory activity against [14C]elastin hydrolysis at 4 uM concentration and 1h.; method in brief: as §2
[15] = target: T1, Neutrophil elastase (Homo sapiens); assay: Inhibitory activity against [14C]elastin hydrolysis at 4 uM concentration and 2 hr.; method in brief: as §2
[16] = target: T1, Neutrophil elastase (Homo sapiens); assay: Inhibitory activity against [14C]elastin hydrolysis at 4 uM concentration and 3h.; method in brief: as §2
[17] = Inhibitory activity against Hog pancreatic elastase; IA = Inactive at 10e-5 M; parameters: species or system Sus scrofa
[18] = Inhibitory activity against pancreatic elastase; IA = Inactive at 10e-5 M
[19] = target: T2, Neutrophil elastase; assay: Inhibitory activity against human leukocyte elastase at 10e-8 M
[20] = Inhibitory activity against Hog pancreatic elastase IA = Inactive at 10e-5 M; parameters: species or system Sus scrofa
[21] = target: T2, Neutrophil elastase; assay: Binding affinity towards human leukocyte elastase at 10e-8 M; method in brief: as §1
[22] = target: T1, Neutrophil elastase (Homo sapiens); assay: Inhibitory activity against [14C]elastin hydrolysis at 0.5 uM concentration and 1h.; method in brief: as §2
[23] = target: T1, Neutrophil elastase (Homo sapiens); assay: Inhibitory activity against [14C]-Elastin hydrolysis at 0.5 uM concentration and 2 hr.; method in brief: as §2
[24] = target: T1, Neutrophil elastase (Homo sapiens); assay: Inhibitory activity against [14C]elastin hydrolysis at 0.5 uM concentration and 3h.; method in brief: as §2
[25] = target: T1, Neutrophil elastase (Homo sapiens); assay: Inhibitory activity against [14C]elastin hydrolysis at 1 uM concentration and 3h.; method in brief: as §2

O=c1cc(COC2CCOCC2)occ1OC(=O)[C@]12C[C@H]3C[C@H](C[C@H](C3)C1)C2
inhibition [1]: 33%

CC1(C)C(=O)Oc2ccc(C(=O)c3ccccc3)cc21
IC50 [2]: No inhibition

CC(C)(C)C(=O)Oc1ccc(C(=O)c2ccc(O)cc2)cc1
IC50 [3]: 2700 nM

CCC(C)CC(=O)Oc1ccc(C(=O)c2ccc(OC(=O)CC(C)CC)cc2OC(=O)CC(C)CC)c(OC(=O)CC(C)CC)c1 (centres undefined)
IC50 [3]: 1500 nM

CC(C)(C)C(=O)Oc1ccccc1C(=O)c1ccccc1OC(=O)C(C)(C)C
IC50 [3]: 8000 nM

CC(C)(C)C(=O)Oc1ccc(C(=O)c2ccccc2)c(OC(=O)C(C)(C)C)c1
inhibition [4]: 62%
inhibition [5]: 12%
inhibition [6]: 36%
inhibition [7]: 10%
inhibition [8]: 10%
inhibition [9]: 32%
inhibition [10]: 14%
inhibition [11]: 9%

CC(C)(C)C(=O)Oc1ccccc1C(=O)c1ccccc1
IC50 [12]: 10000 nM

CC(=O)Oc1ccc(C(=O)c2ccccc2)cc1
IC50 [13]: 16000 nM

CC(C)(C)C(=O)Oc1ccc(C(OC(=O)CCC(=O)O)c2ccc(OC(=O)C(C)(C)C)cc2)cc1
IC50 [3]: 3000 nM

CCCCCCCC/C=C/CCCCCCCCCCCC(=O)OCc1cc(=O)c(OC(=O)C(C)(C)C)co1
IC50 [12]: 160 nM
inhibition [14]: 77%
inhibition [4]: 74%
inhibition [5]: 33%
inhibition [6]: 61%
inhibition [7]: 32%
inhibition [15]: 50%
inhibition [9]: 46%
inhibition [11]: 13%
inhibition [16]: 22%

CC(CO)Cc1cc(C(=O)c2ccccc2)ccc1OC(=O)C(C)(C)C (centres undefined)
IC50 [3]: 1500 nM

CCCCCCCC/C=C/CCCCCCCC(=O)OCc1cc(=O)c(OC(=O)[C@]23C[C@H]4C[C@H](C[C@H](C4)C2)C3)co1
IC50 [13]: 80000 nM

CCCCCCCCCCCCC(C)(C)C(=O)OCc1cc(=O)c(OC(=O)C(C)(C)C)co1
IC50 [12]: 600 nM

CC(=O)NC(C)(C)C(=O)Oc1ccc(C(=O)c2ccccc2)cc1
IC50 [13]: 19000 nM

CC1Cc2cc(C(=O)c3ccccc3)ccc2OC1=O (centres undefined)
IC50 [2]: No inhibition

CC1C(=O)Oc2ccc(C(=O)c3ccccc3)cc21 (centres undefined)
IC50 [2]: No inhibition

CC(C)(C)C(=O)Oc1ccccc1C(=O)OCc1cc(=O)c(OC(=O)C(C)(C)C)co1
IC50 [3]: 5400 nM

CCCCCCCCCCCCCCCCCCCC(=O)OCc1cc(=O)c(OC(=O)C(C)(C)C)co1
IC50 [12]: 130 nM

CC(C)(C)C(=O)Oc1ccc(C(=O)OCc2cc(=O)c(OC(=O)C(C)(C)C)co2)cc1
IC50 [12]: 200 nM
IC50 [17]: Not Active
IC50 [18]: Not Active

CCCCCC/C=C/CCCCCCCC(=O)OCc1cc(=O)c(OC(=O)C(C)(C)C)co1
IC50 [12]: 130 nM
IC50 [17]: Not Active
IC50 [18]: Not Active

CCCCCCCCCCCCCCCCCCCC(=O)OCc1cc(=O)c(O)co1
IC50 [12]: 9000 nM

Cc1cc(C)c(C(=O)OCc2cc(=O)c(OC(=O)C(C)(C)C)co2)c(C)c1
IC50 [3]: 8400 nM

CCCCCCCCCCCCCCCCCC(=O)OCc1cc(=O)c(OC(=O)C(C)C)co1
IC50 [19]: 72 nM

CC(C)(C)C(=O)Oc1ccc(C(=O)c2ccc(Cl)cc2)cc1
IC50 [12]: 140 nM

CC(C(=O)O)c1cc(C(=O)c2ccccc2)ccc1OC(=O)C(C)(C)C (centres undefined)
IC50 [13]: 12000 nM

CC(C)(C)C(=O)Oc1ccc(C(=O)c2ccc(OC(=O)C(C)(C)C)cc2OC(=O)C(C)(C)C)c(OC(=O)C(C)(C)C)c1
IC50 [20]: Not Active
Ki [21]: 68 nM
IC50 [18]: Not Active
inhibition [5]: 85%
IC50 [19]: 27 nM
inhibition [6]: 81%
inhibition [8]: 72%
inhibition [22]: 38%
inhibition [23]: 38%
inhibition [24]: 21%
inhibition [25]: 59%
inhibition [10]: 62%
inhibition [11]: 82%

CC(C)(C)C(=O)Oc1coc(COC(c2ccccc2)(c2ccccc2)c2ccccc2)cc1=O
IC50 [3]: 1000 nM
